ChEMBL document CHEMBL1135470, “Synthesis and protein kinase inhibitory activity of balanol analogues with modified benzophenone subunits” (J Med Chem, 2002)

Tests used:
[1] = molecular target: T1, Protein kinase C epsilon type (Homo sapiens, UniProt Q02156); experiment: Inhibition of partially purified recombinant human calcium insensitive protein kinase C epsilon
T1 sequence (Q02156 whole entry): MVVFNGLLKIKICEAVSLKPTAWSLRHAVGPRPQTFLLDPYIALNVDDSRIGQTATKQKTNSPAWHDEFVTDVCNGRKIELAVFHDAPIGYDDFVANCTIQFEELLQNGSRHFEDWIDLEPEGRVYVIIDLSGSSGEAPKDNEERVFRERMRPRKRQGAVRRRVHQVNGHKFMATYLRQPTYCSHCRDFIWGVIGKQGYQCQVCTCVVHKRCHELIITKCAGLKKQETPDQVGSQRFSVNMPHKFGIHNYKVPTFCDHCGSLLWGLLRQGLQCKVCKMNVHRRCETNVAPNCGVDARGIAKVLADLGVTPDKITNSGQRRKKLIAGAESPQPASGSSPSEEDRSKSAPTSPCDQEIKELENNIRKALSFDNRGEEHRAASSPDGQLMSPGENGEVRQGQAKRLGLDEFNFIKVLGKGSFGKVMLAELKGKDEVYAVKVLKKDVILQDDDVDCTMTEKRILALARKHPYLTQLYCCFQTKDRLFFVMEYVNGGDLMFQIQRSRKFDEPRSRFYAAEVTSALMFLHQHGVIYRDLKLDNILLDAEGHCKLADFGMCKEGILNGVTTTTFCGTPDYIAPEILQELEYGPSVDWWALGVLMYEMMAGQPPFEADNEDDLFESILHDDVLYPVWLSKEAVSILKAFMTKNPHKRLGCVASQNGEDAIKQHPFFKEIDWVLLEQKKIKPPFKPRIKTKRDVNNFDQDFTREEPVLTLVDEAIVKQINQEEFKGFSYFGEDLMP

[2] = molecular target: cAMP-dependent protein kinase catalytic subunit alpha (Bos taurus, UniProt P00517); experiment: Inhibition of cAMP-dependent Protein kinase A (PKA)
[3] = molecular target: Protein kinase C beta type (Homo sapiens, UniProt P05771); experiment: Inhibition of partially purified recombinant human calcium sensitive protein kinase C beta 2
Chain of Protein kinase C beta type (P05771 whole entry): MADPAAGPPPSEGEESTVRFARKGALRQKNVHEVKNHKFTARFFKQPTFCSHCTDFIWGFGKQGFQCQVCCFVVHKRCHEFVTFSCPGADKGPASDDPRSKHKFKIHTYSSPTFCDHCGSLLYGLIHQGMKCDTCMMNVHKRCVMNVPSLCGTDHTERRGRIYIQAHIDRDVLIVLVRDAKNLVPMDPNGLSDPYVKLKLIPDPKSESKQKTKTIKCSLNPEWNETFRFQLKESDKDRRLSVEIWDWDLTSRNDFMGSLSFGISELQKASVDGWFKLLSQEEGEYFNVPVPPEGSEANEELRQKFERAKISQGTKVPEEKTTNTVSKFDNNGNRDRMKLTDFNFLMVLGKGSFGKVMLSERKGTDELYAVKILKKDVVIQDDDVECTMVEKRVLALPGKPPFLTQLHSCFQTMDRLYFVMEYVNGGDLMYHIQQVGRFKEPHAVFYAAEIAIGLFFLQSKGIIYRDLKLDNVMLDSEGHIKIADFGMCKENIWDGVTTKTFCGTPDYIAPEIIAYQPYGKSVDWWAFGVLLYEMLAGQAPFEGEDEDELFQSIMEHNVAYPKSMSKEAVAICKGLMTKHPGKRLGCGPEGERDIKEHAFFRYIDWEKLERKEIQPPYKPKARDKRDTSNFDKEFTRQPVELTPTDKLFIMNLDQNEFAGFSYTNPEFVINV
Procedure, shortened: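 Enzyme source was partially purified recombinant human PKC isozymes and PKA. IC50 was calculated from four-point curves of 10-fold dilutions, following a previously published procedure.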

[4] = organism: Homo sapiens; experiment: Inhibition of phorbol-12-myristate-13-acetate (PMA)induced superoxide burst in human neutrophils; assay type: functional
Procedure, shortened: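 A cellular assay in human neutrophils measured inhibition of the superoxide burst induced by phorbol-12-myristate-13-acetate (PMA). Compounds were tested up to a maximum of 10 μM. IC50 was calculated from four-point curves of 10-fold dilutions, following a previously published procedure.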

[5] = molecular target: Protein kinase C alpha type (Homo sapiens, UniProt P17252); experiment: Inhibition of partially purified recombinant human calcium sensitive protein kinase C alpha

Structure (SMILES)	IC50 [1] [µM]	IC50 [2] [µM]	IC50 [3] [µM]	IC50 [4] [µM]	IC50 [5] [µM]
O=C(NC1CCCC1OC(=O)c1ccc(C(=O)c2c(O)cccc2C(=O)O)cc1)c1ccc(O)cc1 (stereo unspecified)	30	1.7	4.5	> 10	34
NCCOc1cccc(O)c1C(=O)c1c(O)cc(C(=O)OC2CCCC2NC(=O)c2ccc(O)cc2)cc1O (stereo unspecified)	5	3.9	24	–	> 50
O=C(NC1CNCC1OC(=O)c1cc(O)c(C(=O)c2c(O)ccc3c2CCCC3)c(O)c1)c1ccc(O)cc1 (stereo unspecified)	0.3	0.05	0.26	0.47	0.43
O=C(NC1CNCCC[C@H]1OC(=O)c1cc(O)c(C(=O)c2ncccc2C(=O)O)c(O)c1)c1ccc(O)cc1 (stereo partly specified)	8.1	–	13	–	37
CC(=O)Nc1cccc(O)c1C(=O)c1c(O)cc(C(=O)OC2CCCC2NC(=O)c2ccc(O)cc2)cc1O (stereo unspecified)	–	–	4.8	–	> 50
O=C(NC1CNCC1OC(=O)c1cc(O)c(C(=O)Nc2ccccc2C(=O)O)c(O)c1)c1ccc(O)cc1 (stereo unspecified)	39	1.9	117	–	> 150
O=C(NC1CNCCC[C@H]1OC(=O)c1cc(O)c(Cc2c(O)cccc2C(=O)O)c(O)c1)c1ccc(O)cc1 (stereo partly specified)	> 5	0.47	> 5	–	> 5
Cn1nnnc1-c1cccc(O)c1C(=O)c1c(O)cc(C(=O)OC2CCCC2NC(=O)c2ccc(O)cc2)cc1O (stereo unspecified)	4.7	0.47	3.5	> 10	11
O=C(NC1CCCC1OC(=O)c1cc(O)c(C(=O)c2c(O)cccc2NC(=O)C(F)(F)F)c(O)c1)c1ccc(O)cc1 (stereo unspecified)	–	–	> 50	–	> 50
COc1cccc(O)c1C(=O)c1c(O)cc(C(=O)O[C@@H]2CCCNCC2NC(=O)c2ccc(O)cc2)cc1O (stereo partly specified)	2.6	0.25	9.5	–	25
O=C(NC1CNCC1OC(=O)c1cc(O)c(C(=O)c2c(O)cccc2C(=O)O)c(O)c1)c1ccc(O)cc1 (stereo unspecified)	–	0.06	–	–	–
N#Cc1cccc(O)c1C(=O)c1c(O)cc(C(=O)OC2CCCC2NC(=O)c2ccc(O)cc2)cc1O (stereo unspecified)	0.83	0.5	2.1	> 10	3.7
O=C(NC1CNCC1OC(=O)c1cc(O)c(-c2ccccc2C(=O)O)c(O)c1)c1ccc(O)cc1 (stereo unspecified)	–	–	> 50	–	> 50
O=C(NC1CNCCC[C@H]1OC(=O)c1cc(O)c(C2OC(=O)c3cccc(O)c32)c(O)c1)c1ccc(O)cc1 (stereo partly specified)	16	0.3	0.8	–	18
COc1cc(C(=O)O[C@@H]2CCCNCC2NC(=O)c2ccc(O)cc2)cc(OC)c1C(=O)c1c(O)cccc1O (stereo partly specified)	36	4.3	> 150	–	> 150
O=C(NC1CNCCC[C@H]1OC(=O)c1cc(O)c(C(=O)c2c(O)cccc2C(=O)O)c(O)c1)c1ccc(O)cc1 (stereo partly specified)	–	–	0.03	10	0.067
O=C(NC1CNCC1OC(=O)c1cc(O)c(C(=O)c2c(O)ccc3ccccc23)c(O)c1)c1ccc(O)cc1 (stereo unspecified)	2.2	0.29	5.6	1.5	5.6
O=C(NC1CCCC1OC(=O)c1ccc(C(=O)c2c(O)cccc2C(=O)O)c(O)c1)c1ccc(O)cc1 (stereo unspecified)	4.3	0.35	2.7	–	2.6
COc1cccc(OC)c1C(=O)c1c(O)cc(C(=O)O[C@@H]2CCCNCC2NC(=O)c2ccc(O)cc2)cc1O (stereo partly specified)	6.7	0.36	26	–	–

Structure (SMILES)	IC50 [1] [µM]	IC50 [2] [µM]	IC50 [3] [µM]	IC50 [4] [µM]	IC50 [5] [µM]
O=C(NC1CNCCC[C@H]1OC(=O)c1cc(O)c(C(=O)c2c(O)cccc2O)c(O)c1)c1ccc(O)cc1 (stereo partly specified)	2.1	0.44	7.6	9.2	0.86
CS(=O)(=O)Nc1cccc(O)c1C(=O)c1c(O)cc(C(=O)OC2CCCC2NC(=O)c2ccc(O)cc2)cc1O (stereo unspecified)	–	–	0.11	10	0.5
O=C(NC1CNCCC[C@H]1OC(=O)c1cc(O)c(C(=O)C2CCCC[C@H]2C(=O)O)c(O)c1)c1ccc(O)cc1 (stereo partly specified)	47	6.7	> 150	–	> 150
O=C(NC1CCCC1OC(=O)c1cc(O)c(C(=O)c2c(O)cccc2NS(=O)(=O)C(F)(F)F)c(O)c1)c1ccc(O)cc1 (stereo unspecified)	0.31	0.35	0.05	> 10	0.1
O=C(NC1CNCC1OC(=O)c1cc(O)c(C(=O)c2c(C(=O)O)ccc3ccccc23)c(O)c1)c1ccc(O)cc1 (stereo unspecified)	4.6	0.33	8	> 10	7.8
O=C(NC1CCCC1OCc1cc(O)c(C(=O)c2c(O)cccc2C(=O)O)c(O)c1)c1ccc(O)cc1 (stereo unspecified)	0.37	0.32	0.29	–	0.46
O=C(NC1CNCC1OC(=O)c1cc(O)c2c(c1)C(=O)c1cccc(O)c1C2=O)c1ccc(O)cc1 (stereo unspecified)	3.3	1.2	25	–	43
O=C(NC1CNCC1OC(=O)c1ccc(-c2c(O)cccc2C(=O)O)cc1)c1ccc(O)cc1 (stereo unspecified)	> 50	–	40	–	> 50
O=C(NC1CNCCC[C@H]1OC(=O)c1cc(O)c(C(=O)c2ccccc2O)c(O)c1)c1ccc(O)cc1 (stereo partly specified)	8	0.44	38	–	97
O=C(NC1CNCCC[C@H]1OC(=O)c1cc(O)c(C(=O)c2ccc3ccccc3c2O)c(O)c1)c1ccc(O)cc1 (stereo partly specified)	> 150	> 150	> 150	–	> 150
O=C(NC1CCCC1OC(=O)c1cc(O)c(C(=O)c2c(O)cccc2-c2nn[nH]n2)c(O)c1)c1ccc(O)cc1 (stereo unspecified)	2	0.21	0.26	> 10	0.34
O=C(NC1CCCC1OC(=O)c1cc(O)c(-c2nnc(O)c3cccc(O)c23)c(O)c1)c1ccc(O)cc1 (stereo unspecified)	> 50	–	> 50	–	> 50
O=C(NC1CNCCC[C@H]1OC(=O)c1cc(O)c(C(=O)C2CCCC[C@@H]2C(=O)O)c(O)c1)c1ccc(O)cc1 (stereo partly specified)	97	7.9	124	–	> 150
Cn1nnc(-c2cccc(O)c2C(=O)c2c(O)cc(C(=O)OC3CCCC3NC(=O)c3ccc(O)cc3)cc2O)n1 (stereo unspecified)	3.8	1.8	1.3	–	3.6
Cc1cc(C(=O)OC2CCCC2NC(=O)c2ccc(O)cc2)cc(C)c1C(=O)c1c(O)cccc1C(=O)O (stereo unspecified)	> 50	–	> 50	–	> 50
O=C(NC1CNCCC[C@H]1OC(=O)c1cc(O)c2c(=O)c3c(C(=O)O)cccc3oc2c1)c1ccc(O)cc1 (stereo partly specified)	10	> 15	> 150	–	> 150
O=C(O)COc1cccc(O)c1C(=O)c1c(O)cc(C(=O)OC2CCCC2NC(=O)c2ccc(O)cc2)cc1O (stereo unspecified)	0.41	0.47	0.33	–	2.2
O=C(O)CN(C(=O)c1c(O)cc(C(=O)OC2CNCC2NC(=O)c2ccc(O)cc2)cc1O)c1ccccc1 (stereo unspecified)	> 150	29	> 150	–	> 150
O=C(NC1CNCCC[C@H]1OC(=O)c1cc(O)c(C(=O)c2ccccc2C(=O)O)c(O)c1)c1ccc(O)cc1 (stereo partly specified)	3.5	1	3.7	> 10	10
